Measured values as given in ChEMBL document CHEMBL4308833, “A Thieno[2,3- d]pyrimidine Scaffold Is a Novel Negative Allosteric Modulator of the Dopamine D2 Receptor” (J Med Chem, 2018).

Experiments:
[1] = biological target: D(2) dopamine receptor (Homo sapiens) (UniProt P14416); assay: (§1) Negative allosteric modulation of recombinant human D2L receptor expressed in Flp-In CHO cells assessed as inhibition of dopamine-induced reduction in forskolin stimulated cAMP accumulation preincubated for 30 mins followed by forskolin stimulation and measured after 30 mins by BRET assay; assay type: functional, cell-based
[2] = biological target: D(2) dopamine receptor (Homo sapiens) (UniProt P14416); assay: as §1, with “accumulation by measuring co-operativity factor” for “accumulation”; assay type: functional, cell-based
[3] = biological target: D(3) dopamine receptor (Homo sapiens) (UniProt P35462); assay: Displacement of [3H]Raclopride from recombinant D3 receptor (unknown origin) expressed in Flp-In CHO cell membranes after 2 to 3 hrs by microbeta counting method
Summary of the method: (§2)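 In FlpIn CHO membranes expressing hD3R, compound was tested for displacement of [3H]raclopride in equilibrium binding. Competition curves were fitted with an allosteric ternary complex model to give KB and the net cooperativity factor with [3H]raclopride. Data are at least three independent experiments in duplicate.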

[4] = biological target: D(2) dopamine receptor (Homo sapiens) (UniProt P14416); assay: Displacement of [3H]Raclopride from recombinant human D2L receptor expressed in Flp-In CHO cell membranes after 2 to 3 hrs by microbeta counting method
Summary of the method: (§3)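 hD2LR FlpIn CHO membrane homogenate (15 µg protein) was co-incubated with 0.5 nM [3H]raclopride and test compound at 10^-3 to 10^-7 M (half-log dilutions from DMSO stock, in duplicate). Incubation was 2-3 h at 25 °C in HEPES buffer, pH 7.4. Nonspecific binding was defined with 10 µM haloperidol. Filtration was followed by scintillation counting. KB and cooperativity α were obtained from an allosteric ternary complex model.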

[5] = biological target: D(2) dopamine receptor (Homo sapiens) (UniProt P14416); assay: Displacement of [3H]Raclopride from recombinant human D2L receptor expressed in Flp-In CHO cell membranes assessed as co-operativity factor after 2 to 3 hrs by microbeta counting method; summary of the method: as §3
[6] = biological target: D(2) dopamine receptor (Homo sapiens) (UniProt P14416); assay: Allosteric modulation of recombinant human D2L receptor expressed in Flp-In CHO cell membranes assessed as dissociation half life for [3H]Raclopride in presence of haloperidol after 2 to 3 hrs by microbeta counting method (reference value: 49.2 min); assay type: cell-based
Summary of the method: (§4)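 Membranes from FlpIn CHO cells stably expressing hD2LR were incubated with 0.5 nM [3H]raclopride for 60 min in HEPES/NaCl/MgCl2/EGTA/EDTA buffer, pH 7.4, at 25 °C. Dissociation was then started by adding 10 µM haloperidol, with or without modulator. Bound radioactivity was collected by filtration and scintillation counting. Curves were fitted for koff, and t1/2 = 0.6931/koff.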

Homo sapiens = organism: Homo sapiens; assay: Selectivity ratio of Kb for recombinant D3 receptor (unknown origin) expressed in Flp-In CHO cell membranes to Kb for recombinant human D2L receptor expressed in Flp-In CHO cell membranes; assay type: cell-based
[7] = biological target: D(2) dopamine receptor (Homo sapiens) (UniProt P14416); assay: Allosteric modulation of recombinant human D2L receptor expressed in Flp-In CHO cell membranes assessed as dissociation of [3H]Raclopride in presence of haloperidol after 2 to 3 hrs by microbeta counting method (reference value: 0.014 +/- 0.001 /min); assay type: cell-based; summary of the method: as §4
[8] = biological target: D(2) dopamine receptor (Homo sapiens) (UniProt P14416); assay: as §1, with “accumulation by measuring modulation of dopamine efficacy” for “accumulation”; assay type: functional, cell-based
[9] = biological target: D(2) dopamine receptor (Homo sapiens) (UniProt P14416); assay: Allosteric modulation of recombinant human D2L receptor expressed in Flp-In CHO cell membranes assessed as dissociation half life for [3H]Raclopride at 100 uM in presence of haloperidol after 2 to 3 hrs by microbeta counting method (reference value: 34.2 min); assay type: cell-based; summary of the method: as §4
[10] = biological target: D(2) dopamine receptor (Homo sapiens) (UniProt P14416); assay: Allosteric modulation of recombinant human D2L receptor expressed in Flp-In CHO cell membranes assessed as dissociation of [3H]Raclopride at 100 uM in presence of haloperidol after 2 to 3 hrs by microbeta counting method (reference value: 0.02 +/- 0.004 /min); assay type: cell-based; summary of the method: as §4
[11] = biological target: D(3) dopamine receptor (Homo sapiens) (UniProt P35462); assay: Displacement of [3H]Raclopride from recombinant D3 receptor (unknown origin) expressed in Flp-In CHO cell membranes assessed as co-operativity factor after 2 to 3 hrs by microbeta counting method; summary of the method: as §2

Chain of D(2) dopamine receptor (Homo sapiens) (P14416 whole entry): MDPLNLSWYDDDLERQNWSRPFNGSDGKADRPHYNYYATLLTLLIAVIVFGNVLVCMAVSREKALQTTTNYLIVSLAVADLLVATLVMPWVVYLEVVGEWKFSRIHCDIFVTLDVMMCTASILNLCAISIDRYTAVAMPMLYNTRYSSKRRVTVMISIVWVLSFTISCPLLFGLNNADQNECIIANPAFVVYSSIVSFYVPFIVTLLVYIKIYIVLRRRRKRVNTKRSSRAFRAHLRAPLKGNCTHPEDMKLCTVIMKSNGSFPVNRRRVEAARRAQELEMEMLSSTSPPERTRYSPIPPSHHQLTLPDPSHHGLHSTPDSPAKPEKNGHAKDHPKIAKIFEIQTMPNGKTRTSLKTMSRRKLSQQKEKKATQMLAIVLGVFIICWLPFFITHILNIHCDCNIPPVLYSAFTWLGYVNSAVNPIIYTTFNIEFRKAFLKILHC
Chain of D(3) dopamine receptor (Homo sapiens) (P35462 whole entry): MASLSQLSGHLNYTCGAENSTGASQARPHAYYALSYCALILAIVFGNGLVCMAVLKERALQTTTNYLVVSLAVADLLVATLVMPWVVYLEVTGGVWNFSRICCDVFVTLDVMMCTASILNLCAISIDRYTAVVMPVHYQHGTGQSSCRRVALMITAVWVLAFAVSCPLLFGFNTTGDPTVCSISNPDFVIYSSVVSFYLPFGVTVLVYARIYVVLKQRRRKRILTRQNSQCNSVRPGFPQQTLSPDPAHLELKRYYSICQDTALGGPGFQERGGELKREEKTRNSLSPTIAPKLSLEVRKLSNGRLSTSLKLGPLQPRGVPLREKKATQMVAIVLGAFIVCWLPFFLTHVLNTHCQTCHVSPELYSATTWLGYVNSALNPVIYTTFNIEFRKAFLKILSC

| SMILES | Kb [1] [µM] | pKb [1] | Activity [2] | log(activity) [2] | pKb [3] | Kb [4] [µM] | pKb [4] | Activity [5] | log(activity) [5] | T1/2 [6] [min] | Selectivity ratio (Homo sapiens) | K [7] [min⁻¹] | Activity [8] | log(activity) [8] | Kb [3] [µM] | T1/2 [9] [min] | K [10] [min⁻¹] | Activity [11] | log(activity) [11] |
| --- | --- | --- | --- | --- | --- | --- | --- | --- | --- | --- | --- | --- | --- | --- | --- | --- | --- | --- | --- |
| CCN(CC)c1nc(CN2CCOCC2)nc2sc3c(c12)CCCC3 | 0.662 | 6.18 | 0.68 | -0.17 | 3.85 | 6 | 5.22 | 0.23 | -0.64 | 18.2 | 23 | 0.038 | 0.08 | -1.1 |  |  |  |  |  |
| FC(F)(F)c1cccc(Nc2nc(CN3CCOCC3)nc3sc4c(c23)CCCC4)c1 | 3.87 | 5.41 |  | 0 | 6.54 | 16.6 | 4.78 |  |  |  | 57 |  | 0.28 | -0.55 | 0.3 | 18.1 | 0.038 | 0.39 | -0.4 |
| FC(F)(F)c1cccc(Nc2nc(CC3CCOCC3)nc3sc4c(c23)CCCC4)c1 | 0.622 | 6.22 | 0.13 | -0.89 | 4.28 | 100 | 3.99 | 0.39 | -0.41 |  | 2 |  | 0.23 | -0.63 | 52 |  |  | 0.37 | -0.44 |
